From PubChem BioAssay come the findings set out here.

The target of test [1] is Pantothenate synthetase (Mycobacterium tuberculosis (strain ATCC 25618 / H37Rv)) (UniProt P9WIL5). In words: Coupled enzyme confirmation of inhibitors against recombinant Mtb PanC (AID 375; call rule not given here;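 note: 0% = full reaction with vehicle and 100% = no enzyme background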). Conditions: coupled enzyme assay; at 10 µM, stronger effect = higher value.
Test [2] is described as follows: reduced viability of SK-BR-3 breast cancer cells – cell-based, 24 h, human, pilot screen (AID 572;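 active = viability at or below 10% of carrier control in both of two separate runs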;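 note: compound exposure lasted between 18 and 24 h rather than exactly 24 h; 100% = carrier-treated control wells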). Conditions: SK-BR-3 viability, CellTiter-Glo luminescence, at 10 µM, stronger effect = lower value.
The nature of test [3]: HUVEC growth inhibition – cell-based, human, primary screen (AID 575;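 active = viability at or below 30% in both replicate assays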;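 note: 100% = median of untreated cell wells with 0.1% DMSO on each plate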). Conditions: HUVEC proliferation, CellTiter-Glo luminescence, 72 h; at 10 µM; stronger effect = lower value. The gist of the method: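 Material: primary human umbilical vein endothelial cells / Schedule: 72 h exposure, 37 °C, 5% CO2, 30 min RT equilibration / Signal: ATP-based CellTiter-Glo luminescent read / Read-out basis: percent of median DMSO-control luminescence / Control set: 32 DMSO-only cell-control wells (high), 32 MePR drug-control wells (low) per plate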

The nature of test [4]: H69AR cell proliferation blockers – human, duplicate replicates, primary screen (AID 580;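 active = viability at or under a set limit in both replicates, limit being median viability minus 3 SD, cut at about 48% in these data, passing the limit was not always enough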;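 note: 100% = mean luminescence of untreated wells and 0% = no signal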). Conditions: H69AR lung tumor cells viability, ATP luminescence, 72 h; at 10 µM; stronger effect = lower value.
Test [5] in a line: MRP1 drug-resistance reversers in H69AR cells – cell-based, doxorubicin co-treatment, pilot screen (AID 601). Conditions: CellTiter-Glo, 72 h, at 10 µM; for differential viability (reversal): stronger effect = higher value.
Test [6] in a line: yeast transport mutant growth inhibition pilot in 384-well plates, post-Golgi transport modulator project (AID 636; in the data active = inhibition above about 31%). Conditions: absorbance 615 nm, about 18 h, stronger effect = higher value.
Test [7] is described as follows: growth suppression of yeast trafficking mutant, preliminary HTS, modulators of trafficking downstream of Golgi apparatus project, 1536-format plate, OD 615 nm (AID 637; in the data active = inhibition above about 30%). Conditions: yeast transport mutant growth, absorbance 615 nm, 18 h; stronger effect = higher value.
The mark [8] stands for this setting: H69AR cells + 2 uM doxorubicin, measured here: viability with 2 uM doxorubicin, stronger effect = lower value.
[9] abbreviates: H69AR cells, compound alone cytotoxicity.

Calls of active or inactive are those of the source.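 Rule for the calls, unless noted: active = viability loss from added drug above about 55%, and viability with drug at most 40%, in both replicates (limit read from the data, passing the limit was not always enough); inconclusive = both conditions met in only one replicate; inactive = neither replicate meets both conditions.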

Pantothenate synthetase (Mycobacterium tuberculosis (strain ATCC 25618 / H37Rv)), sequence (P9WIL5 whole entry, looked up): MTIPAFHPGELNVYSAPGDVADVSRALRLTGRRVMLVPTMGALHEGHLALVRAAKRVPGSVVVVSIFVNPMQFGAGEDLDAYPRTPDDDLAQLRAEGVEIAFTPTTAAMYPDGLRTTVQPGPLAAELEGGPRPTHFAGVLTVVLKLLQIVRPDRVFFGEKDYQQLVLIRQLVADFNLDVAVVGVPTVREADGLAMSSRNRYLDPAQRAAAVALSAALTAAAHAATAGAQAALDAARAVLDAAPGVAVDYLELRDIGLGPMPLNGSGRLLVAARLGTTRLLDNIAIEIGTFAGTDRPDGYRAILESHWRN

For `Cc1ccnc(-n2c(-c3ccco3)nc3ccccc3c2=O)c1`, the inhibition was 0% (inactive) in test [1], -2.47% (inactive) in test [6] and 1.15% (inactive) in test [7]. Further, the viability is 105% (inactive) in test [2]; 107% (inactive) in test [3]; 99.8% (inactive) in test [4]; 89.6% in test [5] (setting [8]); 99.8% in test [5] (setting [9]). Further, the differential viability (reversal) in test [5] (H69AR cells + 2 uM doxorubicin) was 10.2% (inactive).

For `CC(C)OCCCNC(=O)c1c(N)n(Cc2cccs2)c2nc3ccccc3nc12`, the inhibition in test [1] is 0% (inactive); in test [6], -2.47% (inactive); in test [7] it was -7.33% (inactive). The viability in test [2] is 26%; in test [3], 6.24% (active); in test [4], 61.1% (inactive); in test [5] (setting [8]), 79.8%; in test [5] (setting [9]), 61.1%. For the same compound, the differential viability (reversal) in test [5] (H69AR cells + 2 uM doxorubicin) is -18.8% (inactive).

For `C[N+]1(C)CCN(c2ccccc2)CC1`, the inhibition in test [1] was 8% (inactive); in test [6], -1.69% (inactive); in test [7] it was 0.5% (inactive). For the same compound, the viability in test [2] was 118% (inactive); in test [3], 95.8% (inactive); in test [4], 84.9% (inactive); in test [5] (setting [8]) it was 97%; in test [5] (setting [9]) it was 84.9%. Besides, in test [5] (H69AR cells + 2 uM doxorubicin), the differential viability (reversal) was -12.1% (inactive).

For the compound `COP(=O)(OC)C(O)C(Cl)(Cl)Cl` (stereo not drawn), the inhibition in test [1] is 0% (inactive); in test [6], -1.56% (inactive); in test [7], -3.83% (inactive). The viability in test [2] is 122% (inactive); in test [3], 95.5% (inactive); in test [4], 82.6% (inactive); in test [5] (setting [8]) it was 85.7%; in test [5] (setting [9]), 82.6%. In test [5] (H69AR cells + 2 uM doxorubicin), the differential viability (reversal) is -3.13% (inactive).

Turning to `COc1ccc(CC[n+]2cc(/N=C(\C)[O-])on2)cc1OC`, the inhibition is 0% (inactive) in test [1], 0.52% (inactive) in test [6] and 4.26% (inactive) in test [7]. Besides, the viability in test [2] is 146% (inactive); in test [3] it was 93.9% (inactive); in test [4], 92.1% (inactive); in test [5] (setting [8]), 95.2%; in test [5] (setting [9]) it was 92.1%. Moreover, the differential viability (reversal) in test [5] (H69AR cells + 2 uM doxorubicin) is -3.11% (inactive).

Regarding `Cc1cc(OCC(=O)O)c2c3c(c(=O)oc2c1)CCCC3`, the results for the inhibition in test [1], in test [6] and in test [7] were 1% (inactive), -4.16% (inactive) and 7.38% (inactive), respectively. Further, the viability in test [2] was 132% (inactive); in test [3], 85.9% (inactive); in test [4], 84.8% (inactive); in test [5] (setting [8]), 87.9%; in test [5] (setting [9]), 84.8%. The differential viability (reversal) in test [5] (H69AR cells + 2 uM doxorubicin) was -3.02% (inactive).

As to `c1ccc2c3c([nH]c2c1)CNCC3`, the inhibition in test [1] was 0% (inactive); in test [6] it was -1.17% (inactive); in test [7], 0.5% (inactive). In addition, the viability in test [2] is 116% (inactive); in test [3], 77.7% (inactive); in test [4], 89.9% (inactive); in test [5] (setting [8]) it was 80%; in test [5] (setting [9]), 89.9%. Also, in test [5] (H69AR cells + 2 uM doxorubicin), the differential viability (reversal) is 9.92% (inactive).

For `COC1=CC(=O)OC(/C=C/c2ccccc2)C1` (stereo not drawn), the results for the inhibition in test [1], in test [6] and in test [7] were 0% (inactive), -1.56% (inactive) and -4.5% (inactive), respectively. The viability in test [2] was 124% (inactive); in test [3], 96.6% (inactive); in test [4], 87.6% (inactive); in test [5] (setting [8]), 84.8%; in test [5] (setting [9]) it was 87.6%. In addition, the differential viability (reversal) in test [5] (H69AR cells + 2 uM doxorubicin) was 2.78% (inactive).

As to `COc1ccc(Cc2nccc3cc(OC)c(OC)cc23)cc1OC`, the inhibition in test [1] is 0% (inactive); in test [6], 0.39% (inactive); in test [7], -2.5% (inactive). Also, the viability in test [2] is 88% (inactive); in test [3], 78.6% (inactive); in test [4] it was 81.7% (inactive); in test [5] (setting [8]), 82%; in test [5] (setting [9]) it was 81.7%. In addition, the differential viability (reversal) in test [5] (H69AR cells + 2 uM doxorubicin) is -0.28% (inactive).

In the case of `OC(CNC1CCCCC1)c1ccccc1` (stereo not drawn), the inhibition was 7% (inactive) in test [1], -2.67% (inactive) in test [6] and -2.55% (inactive) in test [7]. In addition, the viability is 104% (inactive) in test [2]; 111% (inactive) in test [3]; 98% (inactive) in test [4]; 85.7% in test [5] (setting [8]); 98% in test [5] (setting [9]). Moreover, the differential viability (reversal) in test [5] (H69AR cells + 2 uM doxorubicin) is 12.3% (inactive).

As for `CCOC(=O)C1SC2(C(F)F)CC1(O)c1c(c(OC)c3occc3c1OC)O2` (stereo not drawn), the inhibition in test [1] was 0% (inactive); in test [6] it was -4.73% (inactive); in test [7] it was 0.73% (inactive). Moreover, the viability in test [2] is 91% (inactive); in test [3], 93.3% (inactive); in test [4], 104% (inactive); in test [5] (setting [8]), 80.9%; in test [5] (setting [9]) it was 104%. Besides, the differential viability (reversal) in test [5] (H69AR cells + 2 uM doxorubicin) was 22.9% (inactive).

On to `COc1ccc(CCn2c(O)c(C=NCc3cccnc3)c(=O)[nH]c2=O)cc1OC`, for which the values for the inhibition in test [1], in test [6] and in test [7] were 0% (inactive), -4.67% (inactive) and 1.97% (inactive), respectively. For the same compound, the viability in test [2] is 63% (inactive); in test [3], 118% (inactive); in test [4], 95.4% (inactive); in test [5] (setting [8]), 94.3%; in test [5] (setting [9]), 95.4%. For the same compound, the differential viability (reversal) in test [5] (H69AR cells + 2 uM doxorubicin) was 1.12% (inactive).

Consider `COc1ccccc1CN1CCN(C(=O)Cc2ccccc2)CC1`, for which the inhibition in test [1] is 1% (inactive); in test [6], -4.8% (inactive); in test [7] it was -4.36% (inactive). The viability in test [2] is 97% (inactive); in test [3] it was 101% (inactive); in test [4], 99.6% (inactive); in test [5] (setting [8]) it was 96.1%; in test [5] (setting [9]), 99.6%. Besides, the differential viability (reversal) in test [5] (H69AR cells + 2 uM doxorubicin) is 3.51% (inactive).

`CN1CC[C@@]23CCCC[C@@H]2[C@@H]1Cc1ccc(O)cc13`: the inhibition in test [1] is 1% (inactive); in test [6], -3.12% (inactive); in test [7], -0.33% (inactive). In addition, the viability in test [2] is 88% (inactive); in test [3] it was 79.4% (inactive); in test [4], 95.8% (inactive); in test [5] (setting [8]) it was 88%; in test [5] (setting [9]) it was 95.8%. Besides, the differential viability (reversal) in test [5] (H69AR cells + 2 uM doxorubicin) is 7.79% (inactive).

Turning to `CN(C)[C@@H]1C(=O)C(C(N)=O)=C(O)[C@@]2(O)C(=O)C3=C(O)c4c(O)cccc4[C@@](C)(O)[C@H]3C[C@@H]12`, the inhibition in test [1] is 2% (inactive); in test [6], 0.13% (inactive); in test [7] it was -2% (inactive). The viability in test [2] was 91% (inactive); in test [3], 102% (inactive); in test [4], 102% (inactive); in test [5] (setting [8]) it was 89.8%; in test [5] (setting [9]), 102%. The differential viability (reversal) in test [5] (H69AR cells + 2 uM doxorubicin) was 11.8% (inactive).

As for `CN1C(=O)CN=C(c2ccc(Cl)cc2)c2cc(Cl)ccc21`, the inhibition in test [1] is 0% (inactive); in test [6], 0.39% (inactive); in test [7], 4.17% (inactive). Moreover, the viability in test [2] is 84% (inactive); in test [3], 61.8% (inactive); in test [4] it was 84.8% (inactive); in test [5] (setting [8]) it was 84.5%; in test [5] (setting [9]), 84.8%. Also, in test [5] (H69AR cells + 2 uM doxorubicin), the differential viability (reversal) was 0.31% (inactive).

Take `C=CCN1C(=O)C2(C(C(=O)OCC)=C(N)Oc3c2c(=O)oc2ccccc32)c2ccccc21` (stereo not drawn): the inhibition is 0% (inactive) in test [1], 0.27% (inactive) in test [6] and 1.45% (inactive) in test [7]. Besides, the viability was 61% (inactive) in test [2]; 108% (inactive) in test [3]; 98.2% (inactive) in test [4]; 109% in test [5] (setting [8]); 98.2% in test [5] (setting [9]). For the same compound, in test [5] (H69AR cells + 2 uM doxorubicin), the differential viability (reversal) is -10.5% (inactive).
